# Test results taken from publication PMC3823501 (Cancer research, 2013).
# Like-named read-outs stand apart in the source and are kept apart here.
# Experiments:
# [1] = patients; cited from earlier work
# KB-HURs cells [2] = conditions: cited from earlier work
# Tolerability in mice = format: in vivo; conditions: up to a daily dose of 500 mg/kg
# TOV-112D tumor xenograft = TOV-112D tumor xenograft in mice; format: in vivo, mouse; conditions: 200, 300, or 400 mg/kg/day oral, 7 days
# Procedure, shortened: (§1)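 Female NSG (NOD/SCID/IL2Rgamma null) mice, 8–10 weeks old, received 5×10^6 MOLT-4 or TOV-112D cells subcutaneously in the right flank. Tumour volume was taken as 0.5×l×w2. Once tumours reached about 70 mm3, test compound in 30% solutol was given daily by gavage on a one- or two-dose schedule. Mice were sacrificed on day 28 after implantation; 4 animals/group, mean ± SD.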
# KB-HURs cells [3] = experiment: 72 h viability assay, HU-resistant KB clone; format: cell-based, human
# Procedure, shortened: (§2)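 72 h MTS viability test (CellTiter 96 AQueous) on 10 replicate wells per condition, following the kit instructions. IC50 is the concentration that lowers viability to 50% of the DMSO control. KB cells were grown in RPMI 1640 with 10% FBS and 1% penicillin-streptomycin at 37°C in humidified 5% CO2. KB-HURs and KB-Gem are KB-derived resistant clones.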
# [4] = molecular target: T1, immobilized full-length hRRM2 (Homo sapiens, UniProt P31350); experiment: Surface plasmon resonance, immobilized full-length hRRM2; format: binding; conditions: 0.0 – 50.0 µM compound
# T1 sequence (P31350 1-389): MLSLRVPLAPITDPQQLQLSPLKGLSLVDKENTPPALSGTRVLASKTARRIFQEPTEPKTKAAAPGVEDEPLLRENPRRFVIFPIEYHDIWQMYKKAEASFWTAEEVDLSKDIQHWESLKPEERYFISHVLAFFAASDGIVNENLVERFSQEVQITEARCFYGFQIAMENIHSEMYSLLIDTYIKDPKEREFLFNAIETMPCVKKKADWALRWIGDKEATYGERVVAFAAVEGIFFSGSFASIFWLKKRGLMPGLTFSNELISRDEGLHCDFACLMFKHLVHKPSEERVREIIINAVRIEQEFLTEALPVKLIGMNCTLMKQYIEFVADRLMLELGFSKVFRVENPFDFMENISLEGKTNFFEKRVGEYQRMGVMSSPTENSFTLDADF
# Procedure, shortened: (§3)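 Surface plasmon resonance on a Biacore […], with full-length or C-terminally truncated hRRM2 immobilised on CM4 sensor chips. Test compound was injected at 0.0–50.0 µM and binding was read from sensorgrams.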
# [5] = test system: hRRM2 protein level in TOV-112D cells; experiment: Western blot of hRRM2 protein level, TOV-112D cells; format: cell-based, human; conditions: 20 µM
# Procedure, shortened: (§4)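 KB and TOV-112D cells were treated with 20 µM test compound for a series of times. Lysates were western blotted for hRRM2, with β-actin as loading control.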
# [6] = molecular target: T2, endogenously expressed RNR in KB cells (Homo sapiens, UniProt P31350); experiment: RNR activity in cell lysates of KB cells; format: cell-based; conditions: 24 h incubation, 10 µM
# T2 sequence (P31350 1-389): T1 sequence (P31350 1-389)
# RRM1-RRM2 interaction = molecular target: T3, RRM1-RRM2 interaction (Homo sapiens, UniProt P31350); format: binding
# T3 sequence (P31350 1-389): T1 sequence (P31350 1-389)
# Procedure, shortened: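 Surface plasmon resonance on a Biacore […] with hRRM2 immobilised on a CM4 chip. hRRM1 (0–1 µM) binding was first confirmed and a KD derived. A fixed 0.5 µM hRRM1 was then co-injected with test compound at 0–50 µM, and sensorgrams were read.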
# [7] = test system: NCI broad panel of 60 human cancer cell lines; experiment: NCI 60 human cancer cell line panel, MTT cytotoxicity; format: cell-based; conditions: 10 µM
# KBHURs cells = experiment: Real-time cell proliferation; format: cell-based, human; conditions: COH29 2–250 µM
# Procedure, shortened: (§5)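 Cell proliferation was followed by real-time electronic cell sensing (RT-CES, W200 16X) with 2,500 cells seeded per well. From 24 h after seeding, the cell index was recorded every half hour for 120 hours. Quadruplicate samples were used, and traces show the mean of 4 replicates.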
# KB cells [8] = experiment: Real-time cell proliferation; format: cell-based, human; conditions: 20 µM COH29, 20 µM Gem or 1 mM HU
# Procedure, shortened: as §5
# [9] = test system: dNTP pools in MOLT-4 tumor xenografts; experiment: Intratumoral dNTP pools of MOLT-4 tumor xenografts; format: in vivo, mouse; conditions: MOLT-4 xenografts, treated vs. control
# NHDF cells = experiment: 72 h viability assay, normal dermal fibroblasts; format: cell-based; conditions: Homo sapiens, read-out: IC50, viability
# KB-Gem cells [10] = experiment: 72 h viability assay, gemcitabine-resistant KB clone; format: cell-based; conditions: Homo sapiens, read-out: IC50, toxicity assay
# Procedure, shortened: as §2
# [11] = test system: dNTP pools in MOLT-4 cells; experiment: dNTP pools in MOLT-4 cells; format: cell-based, human; conditions: 10 µM, by 24 h
# Procedure, shortened: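 MOLT-4 cells were exposed to 10 µM test compound or left untreated (control). dATP, dCTP and dGTP levels were measured after 4, 8 and 24 h.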
# KB cells [12] = experiment: Cell cycle and apoptosis by flow cytometry, KB cells; format: cell-based, human
# Procedure, shortened: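 After 48 h of treatment, KB cells were analysed on a FACScalibur flow cytometer. Propidium iodide staining gave cell-cycle distribution and Annexin V signal gave apoptosis.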
# KB cells [13] = experiment: 72 h MTS viability assay, KB cells; format: cell-based, human
# Procedure, shortened: as §2
# recombinant hRRM2/hRRM1 = molecular target: T4, recombinant hRRM2/hRRM1 (Homo sapiens, UniProt P31350); experiment: [3H] CDP reduction assay, recombinant hRRM2/hRRM1; format: biochemical
# T4 sequence (P31350 1-389): T1 sequence (P31350 1-389)
# [14] = molecular target: T5, C-terminal truncated hRRM2 (Homo sapiens, UniProt P31350); experiment: Surface plasmon resonance, C-terminal truncated hRRM2; format: binding; conditions: 0.0 – 50.0 µM compound
# T5 sequence (P31350 1-348 limits assumed): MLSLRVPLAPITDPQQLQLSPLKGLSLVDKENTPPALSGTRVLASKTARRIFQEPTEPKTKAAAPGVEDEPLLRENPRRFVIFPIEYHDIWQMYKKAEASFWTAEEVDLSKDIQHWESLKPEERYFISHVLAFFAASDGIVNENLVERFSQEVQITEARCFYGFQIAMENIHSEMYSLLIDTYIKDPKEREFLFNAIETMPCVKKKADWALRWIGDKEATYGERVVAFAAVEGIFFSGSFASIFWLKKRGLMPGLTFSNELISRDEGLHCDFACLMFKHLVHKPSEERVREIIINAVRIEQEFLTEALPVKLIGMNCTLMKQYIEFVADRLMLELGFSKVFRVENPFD
# Procedure, shortened: as §3
# [15] = molecular target: T6, RNR in MOLT-4 tumor xenografts (Homo sapiens, UniProt P31350); experiment: RNR activity in extracts of MOLT-4 tumor xenografts; format: in vivo, mouse; conditions: mice treated for 12 days, 100 mg/kg
# T6 sequence (P31350 1-389): T1 sequence (P31350 1-389)
# Procedure, shortened: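 RNR activity was measured in extracts of subcutaneous MOLT-4 xenografts from NSG mice dosed orally for 12 days with vehicle (solutol-15) or 100 mg/kg test compound.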
# [16] = Pharmacokinetics in mice, HPLC-MS/MS of plasma; format: in vivo, mouse
# Procedure, shortened: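 Mice received 800 mg/kg test compound orally or intravenously. Plasma levels were measured by HPLC-tandem mass spectrometry (Agilent 1100 capillary LC with triple-quadrupole MS). Oral bioavailability was derived by comparison with the intravenous route.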
# [17] = test system: hRRM2 protein level in KB cells; experiment: Western blot of hRRM2 protein level, KB cells; format: cell-based, human; conditions: 20 µM
# Procedure, shortened: as §4
# MOLT-4 tumor xenograft = MOLT-4 tumor xenograft in mice; format: in vivo, mouse; conditions: twice-daily oral dosing 50 mg/kg and 100 mg/kg, Day 12
# Procedure, shortened: as §1
# KB-Gem cells [18] = experiment: Real-time cell proliferation; format: cell-based, human; conditions: COH29 2–250 µM
# [19] = Homo sapiens, KB, read-out: IC50, cell proliferation/viability
# [20] = female, Balb/c nude, mouse, plasma, po, 800 mg/kg
structure (smiles),measurement,setting,value
"NC(=S)NN=Cc1ncccc1N [3-AP, 3-aminopyridine-2-carboxaldehyde thiosemicarbazone]",toxicities reported from the phase I trial,[1],"hypoxia, respiratory distress, and methemoglobulinemia"
same,activity in KBHURs,KB-HURs cells [2],active
"O=C(Nc1nc(-c2ccc(O)c(O)c2)c(-c2ccccc2)s1)c1ccc(O)c(O)c1 [COH29, N-(4–(3,4-dihydroxyphenyl)-5-phenylthiazol-2-yl)-3,4-dihydroxybenzamide]","tolerability, side effects",Tolerability in mice,no appreciable side effects
same,TOV-112D tumor xenograft growth,TOV-112D tumor xenograft,dose-dependent inhibition
same,IC50,"KB-HURs cells [3]; Homo sapiens, read-out: IC50, toxicity assay",8 µM
same,interaction with immobilized full-length hRRM2 (sensorgram),[4],dose-dependent interaction
same,hRRM2 protein level,[5],unaffected
same,decrease of endogenously expressed RNR activity,[6],approximately 50%
same,effect on RRM1-RRM2 binding,"RRM1-RRM2 interaction; 0.5 µM RRM1, 0 – 50 µM compound",interfered with RRM1-RRM2 binding in a dose-dependent manner
same,effect on RRM1-RRM2 interaction at low dose,"RRM1-RRM2 interaction; 12.5 µM compound, 0.5 µM RRM1",enhanced RRM1-RRM2 interaction
same,effect on RRM1-RRM2 complex at higher dose,"RRM1-RRM2 interaction; > 25µM compound, 0.5 µM RRM1",disrupted the complex
same,cytotoxicity in NCI 60 panel,[7],Impressive inhibition of most of the cancer cell lines
same,real-time growth of KBHURs,KBHURs cells,remained sensitive
same,real-time KB cell growth after addition at 24 h,KB cells [8],essentially halted
same,intratumoral dNTP pools,[9],decreased
same,IC50,NHDF cells,82 µM
same,IC50,KB-Gem cells [10],8 µM
same,"levels of dATP, dCTP and dGTP",[11],all pools were greatly decreased
same,apoptosis,KB cells [12],underwent apoptosis
same,cell cycle distribution,KB cells [12]; 48 h treatment,arrested at S-phase
same,IC50,KB cells [13]; [19],8 µM
same,IC50,recombinant hRRM2/hRRM1,16 µM
same,binding after removal of 41 C-terminal amino acids from hRRM2,[14],greatly decreased
same,RNR activity in extracts of MOLT-4 tumor xenografts,[15],dramatically lower
same,peak plasma concentration,"[16]; PO 800 mg/kg in 30% solutol, female Balb/c nude mice",10 µM
same,Tmax,[16]; [20],30 min
same,concentration at 24 h,[16]; [20],~200 nM
same,hRRM2 protein level,[17],unaffected
same,MOLT-4 tumor xenograft growth,MOLT-4 tumor xenograft,dose-dependent inhibition
same,real-time growth of KB-Gem,KB-Gem cells [18],cytotoxic activity is strong and is unaffected by Gem resistance
"Nc1ccn([C@@H]2O[C@H](CO)[C@@H](O)C2(F)F)c(=O)n1 [Gem, gemcitabine]",real-time KB cell growth after addition at 24 h,KB cells [8],cell growth continued
same,IC50,KB-Gem cells [10],1000 µM
same,IC50,KB cells [13]; [19],9 µM
"NC(=O)NO [HU, hydroxyurea]",IC50,"KB-HURs cells [3]; read-out: IC50, toxicity assay, KB-HURs",320 µM
same,real-time KB cell growth after addition at 24 h,KB cells [8],cell growth continued
same,IC50,"KB cells [13]; read-out: IC50, cell proliferation/viability, KB cells",180 µM
